The values that follow come from the M2OR odorant receptor database.

Each structure is given as a SMILES string.
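Note: active if original authors judged signal statistically different from baseline.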

The first assay concerns the target T1, UniProt A2AVB0.
T1 sequence (whole entry): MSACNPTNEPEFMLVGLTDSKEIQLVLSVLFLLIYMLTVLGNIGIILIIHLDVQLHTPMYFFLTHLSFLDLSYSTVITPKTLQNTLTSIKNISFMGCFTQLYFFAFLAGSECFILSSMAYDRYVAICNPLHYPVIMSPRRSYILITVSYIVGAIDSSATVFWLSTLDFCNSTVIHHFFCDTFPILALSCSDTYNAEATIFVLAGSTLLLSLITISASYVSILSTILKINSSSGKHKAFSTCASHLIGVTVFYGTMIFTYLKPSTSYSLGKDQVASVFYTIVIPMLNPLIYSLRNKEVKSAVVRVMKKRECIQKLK
As to conditions: stereoisomer not certain. The essentials:
(§1)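 Transient luciferase assays in mammalian cell lines were common, though methods varied by source. The values come from published papers and their supplementary material, with extra details from the original authors when needed. Responsive refers to a measured signal the original authors judged statistically different from baseline, and non-responsive (inactive) to the remainder.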
For `CCCC=O`, the “odorant receptor agonist call” value was “inactive”.
For `CCCCCCCCCCOC(C)=O`, the “odorant receptor agonist call” value is “inactive”.
In the case of `C=CC(=O)CCCCC`, the “odorant receptor agonist call” value is “inactive”.
Turning to `C=C(C)C1CCC(C)C(O)C1` (stereo not drawn), the “odorant receptor agonist call” value was “inactive”.
In the case of `CCc1ccc(O)cc1`, the “odorant receptor agonist call” value was “inactive”.
Turning to `CNc1ccccc1C(=O)OC`, the “odorant receptor agonist call” value was “inactive”.
`C=CC(C)=CCC=C(C)CCC=C(C)C`: the “odorant receptor agonist call” value is “inactive”.
On the same count and under the same terms, the value for `Cc1ccc(C(C)C)cc1` was “inactive”; that for `C1CCOCC1` was “inactive”.
Turning to `c1ccc2ncccc2c1`, the “odorant receptor agonist call” value was “inactive”.
With `CCCCCC(=Cc1ccccc1)C(OC)OC`, the “odorant receptor agonist call” value is “inactive”.
Same read-out and setting: to `CCC(C)O` (stereo not drawn) belongs “inactive”; to `C=CC(=C)CCC=C(C)C`, “inactive”; to `CC(=O)OC1(C)CCC23CC1C(C)(C)C2CCC3C` (stereo not drawn), “inactive”.
For the compound `CCCCCCC(=O)OCCCC`, the “odorant receptor agonist call” value was “inactive”.
As to `CC1CC=CCCCCCCCCCC(=O)C1` (stereo not drawn), the “odorant receptor agonist call” value was “inactive”.
On the same count and under the same terms, the value for `CC=C(C)C=O` was “inactive”; that for `OCCc1ccccc1` was “inactive”; that for `CCCO` was “inactive”.
The same measure, in the same setting: the value for `CCCCCCCCC=CC=O` was “inactive”; that for `CCC=CCCC=CC=O` was “inactive”; that for `CCCCCCCCCC=CC=O` was “inactive”.
The same measure, in the same setting: to `O=C(O)CCCCCCCCC(=O)O` belongs “inactive”.
With `O=C(O)C1CCC1`, the “odorant receptor agonist call” value is “inactive”.

The next assay deals with T2, UniProt A2AVB5.
T2 sequence (whole entry): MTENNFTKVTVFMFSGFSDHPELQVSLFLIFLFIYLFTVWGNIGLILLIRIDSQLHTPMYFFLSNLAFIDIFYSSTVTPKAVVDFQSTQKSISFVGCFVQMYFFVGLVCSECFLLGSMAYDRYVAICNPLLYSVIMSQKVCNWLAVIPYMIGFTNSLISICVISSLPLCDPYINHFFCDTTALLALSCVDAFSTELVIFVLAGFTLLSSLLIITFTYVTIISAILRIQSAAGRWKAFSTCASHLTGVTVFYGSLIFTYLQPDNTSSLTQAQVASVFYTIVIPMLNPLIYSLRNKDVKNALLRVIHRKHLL
The following applies: stereoisomer not certain. The gist of the method: as §1
Turning to `O=c1ccc2ccccc2o1`, the “odorant receptor agonist call” value is “active”.
Still for that read-out and setting: the value for `CCCCCCC(=O)[O-].[H+]` was “inactive”.
The same measure, in the same setting: the value for `CCCCCCCC(=O)[O-].[H+]` was “inactive”; that for `CCCCOC(=O)C(C)OC(=O)CCC` (stereo not drawn) was “inactive”; that for `CCCCCO` was “inactive”.
Same read-out and setting: to `CCC(C(=O)O)c1ccccc1` (stereo not drawn) belongs “inactive”; to `CCCC(C)=O`, “inactive”.

Another assay has as its target T3, UniProt B2RVX8.
T3 sequence (whole entry): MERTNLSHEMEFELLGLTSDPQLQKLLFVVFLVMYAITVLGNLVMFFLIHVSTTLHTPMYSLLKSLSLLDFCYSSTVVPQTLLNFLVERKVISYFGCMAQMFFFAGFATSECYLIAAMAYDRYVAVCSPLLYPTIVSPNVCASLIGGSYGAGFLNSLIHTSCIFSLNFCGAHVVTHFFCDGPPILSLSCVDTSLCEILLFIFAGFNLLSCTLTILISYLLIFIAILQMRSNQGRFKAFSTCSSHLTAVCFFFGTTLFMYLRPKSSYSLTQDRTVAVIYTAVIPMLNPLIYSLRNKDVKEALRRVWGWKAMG
The following applies: stereoisomer not certain. The gist of the method:
as §1
As to `O=c1ccc2ccccc2o1`, the “odorant receptor agonist call” value is “inactive”.
The same measure, in the same setting: to `CCCCCCC(=O)[O-].[H+]` belongs “inactive”.
Regarding `CCCCCCCC(=O)[O-].[H+]`, the “odorant receptor agonist call” value was “inactive”.
Same read-out and setting: the value for `CCCCOC(=O)C(C)OC(=O)CCC` (stereo not drawn) was “inactive”.
Still for that read-out and setting: the value for `CCCCCO` was “inactive”.
Still for that read-out and setting: the value for `CCC(C(=O)O)c1ccccc1` (stereo not drawn) was “inactive”; that for `CCCC(C)=O` was “inactive”.

The next assay addresses T4, UniProt E9PVX1.
T4 sequence (whole entry): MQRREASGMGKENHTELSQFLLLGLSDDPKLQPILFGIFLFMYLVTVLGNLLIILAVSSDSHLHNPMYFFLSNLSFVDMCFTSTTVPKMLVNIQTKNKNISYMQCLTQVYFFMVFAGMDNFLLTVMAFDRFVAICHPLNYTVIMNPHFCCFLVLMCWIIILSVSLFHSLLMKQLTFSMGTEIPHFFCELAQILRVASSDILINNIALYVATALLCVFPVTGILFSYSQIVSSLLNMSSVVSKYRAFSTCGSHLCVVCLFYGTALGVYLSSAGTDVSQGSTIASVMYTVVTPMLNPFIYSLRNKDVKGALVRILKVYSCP
The following applies: stereoisomer not certain. The essentials:
as §1
Turning to `CCCC=O`, the “odorant receptor agonist call” value was “inactive”.
As for `CCCCCCCCCCOC(C)=O`, the “odorant receptor agonist call” value is “inactive”.
As to `C=CC(=O)CCCCC`, the “odorant receptor agonist call” value was “inactive”.
Same read-out and setting: the value for `C=C(C)C1CCC(C)C(O)C1` (stereo not drawn) was “inactive”.
On the same count and under the same terms, the value for `CCc1ccc(O)cc1` was “inactive”; that for `CNc1ccccc1C(=O)OC` was “inactive”; that for `C=CC(C)=CCC=C(C)CCC=C(C)C` was “inactive”.
With `Cc1ccc(C(C)C)cc1`, the “odorant receptor agonist call” value was “inactive”.
On the same count and under the same terms, the value for `C1CCOCC1` was “inactive”; that for `c1ccc2ncccc2c1` was “inactive”.
On the same count and under the same terms, the value for `CCCCCC(=Cc1ccccc1)C(OC)OC` was “inactive”; that for `CCC(C)O` (stereo not drawn) was “inactive”; that for `C=CC(=C)CCC=C(C)C` was “inactive”.
In the case of `CC(=O)OC1(C)CCC23CC1C(C)(C)C2CCC3C` (stereo not drawn), the “odorant receptor agonist call” value was “inactive”.
Same read-out and setting: to `CCCCCCC(=O)OCCCC` belongs “inactive”; to `CC1CC=CCCCCCCCCCC(=O)C1` (stereo not drawn), “inactive”; to `CC=C(C)C=O`, “inactive”.
Take `OCCc1ccccc1`: the “odorant receptor agonist call” value is “inactive”.
Still for that read-out and setting: to `CCCO` belongs “inactive”; to `CCCCCCCCC=CC=O`, “inactive”; to `CCC=CCCC=CC=O`, “inactive”.
On the same count and under the same terms, the value for `CCCCCCCCCC=CC=O` was “inactive”; that for `O=C(O)CCCCCCCCC(=O)O` was “inactive”; that for `O=C(O)C1CCC1` was “inactive”.

For another assay, the target named is T5, UniProt E9PX47.
T5 sequence (whole entry): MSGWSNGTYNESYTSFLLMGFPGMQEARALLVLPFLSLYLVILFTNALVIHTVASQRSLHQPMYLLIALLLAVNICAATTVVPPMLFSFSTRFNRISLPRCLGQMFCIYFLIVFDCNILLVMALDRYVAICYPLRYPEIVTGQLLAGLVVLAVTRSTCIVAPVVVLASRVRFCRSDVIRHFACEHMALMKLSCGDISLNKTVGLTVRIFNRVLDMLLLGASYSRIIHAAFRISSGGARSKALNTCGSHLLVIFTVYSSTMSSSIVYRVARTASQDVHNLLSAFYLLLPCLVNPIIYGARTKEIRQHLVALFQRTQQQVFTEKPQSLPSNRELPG
As to conditions: stereoisomer not certain. The gist of the method:
as §1
For `CCCCCCC(=O)[O-].[H+]`, the “odorant receptor agonist call” value is “inactive”.
Same read-out and setting: to `CCCCCCCC(=O)[O-].[H+]` belongs “inactive”.
On the same count and under the same terms, to `CCCC(C)=O` belongs “inactive”.

The next assay addresses T6, UniProt E9PZ66.
T6 sequence (whole entry): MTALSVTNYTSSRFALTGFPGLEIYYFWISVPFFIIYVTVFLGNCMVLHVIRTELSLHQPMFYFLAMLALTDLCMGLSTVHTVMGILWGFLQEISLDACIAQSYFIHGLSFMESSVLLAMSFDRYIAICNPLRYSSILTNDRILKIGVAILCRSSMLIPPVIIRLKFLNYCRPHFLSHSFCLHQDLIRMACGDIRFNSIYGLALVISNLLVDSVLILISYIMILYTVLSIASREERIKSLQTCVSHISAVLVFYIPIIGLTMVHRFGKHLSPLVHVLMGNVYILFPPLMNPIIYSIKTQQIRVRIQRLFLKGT
As to conditions: stereoisomer not certain. The gist of the method:
as §1
On to `CCCC=O`, for which the “odorant receptor agonist call” value is “inactive”.
On the same count and under the same terms, to `CCCCCCCCCCOC(C)=O` belongs “inactive”; to `C=CC(=O)CCCCC`, “inactive”.
Same read-out and setting: to `C=C(C)C1CCC(C)C(O)C1` (stereo not drawn) belongs “inactive”; to `CCc1ccc(O)cc1`, “inactive”.
Same read-out and setting: to `CNc1ccccc1C(=O)OC` belongs “inactive”; to `C=CC(C)=CCC=C(C)CCC=C(C)C`, “inactive”; to `Cc1ccc(C(C)C)cc1`, “inactive”.
Consider `C1CCOCC1`, for which the “odorant receptor agonist call” value was “inactive”.
On the same count and under the same terms, the value for `c1ccc2ncccc2c1` was “inactive”.
Regarding `CCCCCC(=Cc1ccccc1)C(OC)OC`, the “odorant receptor agonist call” value was “inactive”.
On the same count and under the same terms, to `CCC(C)O` (stereo not drawn) belongs “inactive”; to `C=CC(=C)CCC=C(C)C`, “inactive”; to `CC(=O)OC1(C)CCC23CC1C(C)(C)C2CCC3C` (stereo not drawn), “inactive”.
For `CCCCCCC(=O)OCCCC`, the “odorant receptor agonist call” value is “inactive”.
Still for that read-out and setting: to `CC1CC=CCCCCCCCCCC(=O)C1` (stereo not drawn) belongs “inactive”; to `CC=C(C)C=O`, “inactive”; to `OCCc1ccccc1`, “inactive”.
For the compound `CCCO`, the “odorant receptor agonist call” value was “inactive”.
On the same count and under the same terms, to `CCCCCCCCC=CC=O` belongs “inactive”.
The same measure, in the same setting: the value for `CCC=CCCC=CC=O` was “inactive”; that for `CCCCCCCCCC=CC=O` was “inactive”; that for `O=C(O)CCCCCCCCC(=O)O` was “inactive”.
Same read-out and setting: the value for `O=C(O)C1CCC1` was “inactive”.

A further assay addresses T7, UniProt E9Q4X7.
T7 sequence (whole entry): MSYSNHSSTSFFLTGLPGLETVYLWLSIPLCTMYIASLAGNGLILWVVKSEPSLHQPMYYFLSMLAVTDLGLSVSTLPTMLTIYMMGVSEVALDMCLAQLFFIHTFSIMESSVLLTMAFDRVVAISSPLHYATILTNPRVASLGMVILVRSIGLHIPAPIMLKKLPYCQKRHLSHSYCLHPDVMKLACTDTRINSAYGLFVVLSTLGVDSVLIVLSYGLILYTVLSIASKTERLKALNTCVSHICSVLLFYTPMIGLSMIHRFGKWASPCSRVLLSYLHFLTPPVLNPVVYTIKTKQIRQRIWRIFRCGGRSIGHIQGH
The following applies: stereoisomer not certain. The essentials: as §1
Turning to `CCCC=O`, the “odorant receptor agonist call” value was “inactive”.
Consider `CCCCCCCCCCOC(C)=O`, for which the “odorant receptor agonist call” value was “inactive”.
The same measure, in the same setting: to `C=CC(=O)CCCCC` belongs “inactive”; to `C=C(C)C1CCC(C)C(O)C1` (stereo not drawn), “inactive”; to `CCc1ccc(O)cc1`, “inactive”.
Same read-out and setting: to `CNc1ccccc1C(=O)OC` belongs “inactive”.
The same measure, in the same setting: to `C=CC(C)=CCC=C(C)CCC=C(C)C` belongs “inactive”.
In the case of `Cc1ccc(C(C)C)cc1`, the “odorant receptor agonist call” value is “inactive”.
Take `C1CCOCC1`: the “odorant receptor agonist call” value is “inactive”.
On the same count and under the same terms, the value for `c1ccc2ncccc2c1` was “inactive”; that for `CCCCCC(=Cc1ccccc1)C(OC)OC` was “inactive”; that for `CCC(C)O` (stereo not drawn) was “inactive”.
For the compound `C=CC(=C)CCC=C(C)C`, the “odorant receptor agonist call” value was “inactive”.
`CC(=O)OC1(C)CCC23CC1C(C)(C)C2CCC3C` (stereo not drawn): the “odorant receptor agonist call” value was “inactive”.
Still for that read-out and setting: the value for `CCCCCCC(=O)OCCCC` was “inactive”; that for `CC1CC=CCCCCCCCCCC(=O)C1` (stereo not drawn) was “inactive”.
Still for that read-out and setting: to `CC=C(C)C=O` belongs “inactive”.
For `OCCc1ccccc1`, the “odorant receptor agonist call” value is “inactive”.
On the same count and under the same terms, to `CCCO` belongs “inactive”; to `CCCCCCCCC=CC=O`, “inactive”.
The same measure, in the same setting: to `CCC=CCCC=CC=O` belongs “inactive”.
Take `CCCCCCCCCC=CC=O`: the “odorant receptor agonist call” value was “inactive”.
Still for that read-out and setting: to `O=C(O)CCCCCCCCC(=O)O` belongs “inactive”; to `O=C(O)C1CCC1`, “inactive”.
